Measured values collected from several papers.
Compare with care: the assays were run in different laboratories.
CDK6 with cyclin D3: Cyclin-dependent kinase 6, with cyclin D3 (CDK6, Homo sapiens, UniProt Q00534)
CDK6: Cyclin-dependent kinase 6 (CDK6, Homo sapiens, UniProt Q00534)
CDK6 with cyclin D1: Cyclin-dependent kinase 6, with cyclin D1 (CDK6, Homo sapiens, UniProt Q00534)

target	read-out	mode	method	tested at	quantity	result	Structure (SMILES)
CDK6 with cyclin D3	enzyme activity	inhibitor	–	10 µM	inhibition	73%	CCN(CC)CCNC(=O)c1c(C)[nH]c(/C=C2\C(=O)Nc3ccc(F)cc32)c1C
CDK6 with cyclin D3	enzyme activity	inhibitor	–	1 µM	remaining activity	96.4%	CC(C)(O)[C@H]1CC[C@H](Nc2ccc3ncc(-c4cccc(C(F)(F)F)c4)n3n2)CC1
CDK6	enzyme activity	inhibitor	radiometric	50 nM	inhibition	22%	Cn1cnc(Br)c1C1=CN(c2ncnc3[nH]cnc23)CCS1
CDK6 with cyclin D3	enzyme activity	inhibitor	–	1 µM	activity vs control	101%	Cc1ccc(C(=O)NCc2ccsc2)cc1C#Cc1cn(C(C)C)c2ncnc(N)c12
CDK6 with cyclin D3	enzyme activity	inhibitor	radiometric	1 µM	remaining activity	97%	CC(C)(C)c1nc2c(s1)c1nc(N)ncc1c1ccc(NS(=O)(=O)c3c(F)cccc3F)c(F)c12
CDK6 with cyclin D3	enzyme activity	inhibitor	–	10 µM	inhibition	-5%	CNC(=O)c1cc(Oc2ccc(NC(=O)Nc3ccc(Cl)c(C(F)(F)F)c3)cc2)ccn1
CDK6 with cyclin D1	cell-free assay	–	–	0.5 µM	remaining signal	97%	O=C1Nc2ccc(Cl)cc2C1=Cc1cc(Cl)c(O)c(Cl)c1
CDK6 with cyclin D1	enzyme activity	inhibitor	radiometric	1 µM	remaining activity	104%	CC(C)(C)c1nc(-c2cccc(NS(=O)(=O)c3c(F)cccc3F)c2F)c(-c2ccnc(N)n2)s1
CDK6 with cyclin D3	cell-free assay	–	–	0.5 µM	remaining signal	26%	N#CCCc1ccc2c(c1)-c1[nH]c3ccc([N+](=O)[O-])cc3c1CC(=O)N2
CDK6	enzyme activity	inhibitor	–	0.1 µM	inhibition	85%	Nc1nc(Nc2ccc(S(N)(=O)=O)cc2)sc1C(=O)c1ccccc1[N+](=O)[O-]
CDK6 with cyclin D3	enzyme activity	inhibitor	–	1 µM	activity vs control	114%	CC(C)c1ccc(NC(=O)c2cccs2)c(-c2nc3ccccc3[nH]c2=O)c1
CDK6 with cyclin D3	enzyme activity	inhibitor	–	5 µM	remaining activity	92.6%	O=C(Nc1cnn(-c2csc(C(=O)NC3COC3)c2)c1)Nc1c(F)cccc1Cl
CDK6 with cyclin D3	enzyme activity	inhibitor	–	1 µM	inhibition	< 10%	CCCS(=O)(=O)Nc1ccc(F)c(C(=O)c2c[nH]c3ncc(-c4ccc(Cl)cc4)cc23)c1F
CDK6 with cyclin D3	enzyme activity	inhibitor	–	0.3 µM	inhibition	-7%	Cc1ccc(Nc2nccc(N(C)c3ccc4c(C)n(C)nc4c3)n2)cc1S(N)(=O)=O
CDK6 with cyclin D1	cell-free assay	–	–	0.5 µM	remaining signal	99%	O=C1NC(=O)c2cc(Nc3ccc(F)cc3)c(Nc3ccc(F)cc3)cc21
CDK6 with cyclin D3	enzyme activity	inhibitor	–	1 µM	inhibition	-8%	CN1CC(Oc2cnc(C#N)cc2-c2ccn3nc(NC(=O)C4CC4)cc3c2)C1
CDK6 with cyclin D3	enzyme activity	inhibitor	–	5 µM	remaining activity	114%	O=C(Nc1cnn(-c2csc(C(=O)NC3COC3)c2)c1)Nc1ccccc1Cl
